Consider six compounds from ChEMBL document CHEMBL5537213, “Cytotoxicity of phosphoramidate, bis-amidate and cycloSal prodrug metabolites against tumour and normal cells” (RSC Med Chem, 2024).

Data set [1] deals with GL261. As to the kind of experiment: Antiproliferative activity against mouse GL261 cells transfected with luciferase gene assessed as reduction in cell index at 256 uM incubated for 72 hrs by xCELLigence real time cell analyser method. Type of data set: functional, cell-based. Summed up: (§1)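 Cells seeded on E16 xCELLigence plates (BxPC3 5 × 10^3/well; GL261-Luc and primary astrocytes 3 × 10^3/well), treated after 24 h in supplemented DMEM with 0.1% DMSO final. Impedance cell index read hourly for 72 h, normalised to control (100% viability). At least three independent experiments, two replicates each; ANOVA with Dunnett's test.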

In data set [2] the test system is GL261. Put plainly: Induction of apoptosis in mouse GL261 cells transfected with luciferase gene assessed as increase in caspase 3/7 activation at 256 uM incubated for 72 hrs by laser scanning imaging analysis. Type of data set: functional, cell-based. Summed up: (§2)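 BxPC3 (5 × 10^3/well) or GL261-Luc (3 × 10^3/well) exposed 24 h post-plating for 72 h, 0.1% DMSO final. CellEvent caspase-3/7 green reagent 1 h at 37 °C; whole-well fluorescence imaged (Ex 488/Em 520 nm). Cells then fixed, permeabilised, blocked and stained with CellTag 700 (Ex 685/Em 720 nm); caspase signal normalised to cell number, expressed as fold over control. At least three experiments, at least four replicates each.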

Data set [3] has as its system BXPC-3. As to the kind of experiment: Cytotoxicity against human BXPC-3 cells assessed as reduction in cell viability at 256 uM incubated for 72 hrs by CyQUANT assay. Type of data set: functional, cell-based. A digest of the protocol: (§3)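 BxPC3 (5 × 10^3/well) or primary C57BL/6 male mouse astrocytes (>90% GFAP-positive; 3 × 10^3/well) treated 24 h after plating for 72 h, 0.1% DMSO final. Stained 1 h at 37 °C with CyQUANT Direct nucleic acid stain plus background suppressor in HBSS; whole-well fluorescence imaged (Ex 488/Em 520 nm), normalised to control. At least three experiments, at least four replicates each.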

Data set [4] concerns Astrocyte. Put plainly: Cytotoxicity against mouse astrocyte cells assessed as reduction in cell index at 256 uM incubated for 72 hrs by xCELLigence real time cell analyser method relative to control. More on the design: scale not given: the % may be the effect or the level left. The data set is classed as toxicity, cell-based. A digest of the protocol:
as §1

In data set [5] the test system is BXPC-3. As to the kind of experiment: Antiproliferative activity against human BXPC-3 cells assessed as reduction in cell index at 256 uM incubated for 72 hrs by xCELLigence real time cell analyser method. Type of data set: functional, cell-based. Summed up: as §1
Data set [6] deals with Astrocyte. Put plainly: Cytotoxicity against mouse astrocyte cells assessed as reduction in cell viability at 256 uM incubated for 72 hrs by CyQUANT assay. Type of data set: toxicity, cell-based. Summed up:
as §3

For data set [7], the system named is BXPC-3. As to the kind of experiment: Induction of apoptosis in human BXPC-3 cells assessed as increase in caspase 3/7 activation at 256 uM incubated for 72 hrs by laser scanning imaging analysis. The data set is classed as functional, cell-based. Summed up: as §2
Data set [8] concerns GL261. As to the kind of experiment: Antiproliferative activity against mouse GL261 cells transfected with luciferase gene assessed as reduction in ATP release at 256 uM incubated for 72 hrs in presence of D-luciferin by luminescence based SpectraMax M5 microplate reader analysis. The data set is classed as functional, cell-based. A digest of the protocol:
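Luciferase-expressing GL261-Luc seeded at 3 × 10^3/well in DMEM with 10% FBS; 24 h later exposed to compounds with 0.1% DMSO final for 72 h. Medium replaced by D-luciferin 150 μg mL-1 in complete medium, 15 min at 37 °C; luminescence read on plate reader, normalised to control. At least three experiments, at least four replicates each.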

In data set [9] the test system is Astrocyte. Put plainly: Cytotoxicity against mouse astrocyte cells assessed as reduction in cell index at 128 uM measured after 4 hrs by xCELLigence real time cell analyser method. Type of data set: toxicity, cell-based. Summed up: (§4)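 Real-time impedance: cells seeded on E16 plates (BxPC3 5 × 10^3/well; GL261-Luc and primary astrocytes 3 × 10^3/well), treated after 24 h in DMEM/10% FBS with 0.1% DMSO final. Cell index read hourly for 72 h and normalised to control (100% viability). At least three independent experiments, duplicates each; mean ± S.D.; ANOVA with Dunnett's test.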

The test system of data set [10] is GL261. As to the kind of experiment: Induction of apoptosis in mouse GL261 cells transfected with luciferase gene assessed as fold increase in caspase 3/7 activation at 128 uM incubated for 72 hrs by laser scanning imaging analysis. Type of data set: functional. Summed up: as §2
Data set [11] deals with GL261. As to the kind of experiment: Antiproliferative activity against mouse GL261 cells transfected with luciferase gene assessed as reduction in ATP release at 128 uM incubated for 72 hrs in presence of D-luciferin by luminescence based SpectraMax M5 microplate reader analysis. The data set is classed as functional. The arrangement: scale not given: the % may be the effect or the level left. Summed up:
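Luciferase-expressing GL261 cells were seeded at 3 × 10^3/well, then dosed 24 h later for 72 h in supplemented DMEM with 0.1% DMSO final. Medium was replaced with D-luciferin (150 µg/mL in complete medium) for 15 min at 37 °C, and luminescence was read on a plate reader and normalised to control. ≥3 experiments, ≥4 replicates.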

Data set [12] has as its system BXPC-3. As to the kind of experiment: Induction of apoptosis in human BXPC-3 cells assessed as fold increase in caspase 3/7 activation at 128 uM incubated for 72 hrs by laser scanning imaging analysis. Type of data set: functional. Summed up: (§5)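 BxPC3 (5 × 10^3/well) or GL261-Luc (3 × 10^3/well) were dosed 24 h after seeding for 72 h (0.1% DMSO final). CellEvent caspase-3/7 reagent was added for 1 h at 37 °C and whole-well fluorescence imaged (Ex 488/Em 520 nm). Cells were then fixed, permeabilised, blocked and stained with CellTag 700 (Ex 685/Em 720 nm) for cell number. Signal per cell is given as fold over control. ≥3 experiments, ≥4 replicates.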

For data set [13], the system named is Astrocyte. As to the kind of experiment: Cytotoxicity against mouse astrocyte cells assessed as reduction in cell viability at 128 uM incubated for 72 hrs by CyQUANT assay. Type of data set: toxicity, cell-based. A digest of the protocol:
(§6)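 BxPC3 (5 × 10^3/well) or primary astrocytes (3 × 10^3/well) were dosed 24 h after plating, in supplemented DMEM with 0.1% DMSO final, for 72 h. Stained 1 h at 37 °C with CyQUANT Direct nucleic acid stain plus background suppressor in HBSS. Whole-well fluorescence imaged (Ex 488/Em 520 nm) and normalised to control. ≥3 experiments, ≥4 replicates.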

Data set [14] deals with BXPC-3. As to the kind of experiment: Antiproliferative activity against human BXPC-3 cells assessed as reduction in cell index at 128 uM incubated for 72 hrs by xCELLigence real time cell analyser method relative to control. Type of data set: functional. The arrangement: scale not given: the % may be the effect or the level left. Summed up: as §4
For data set [15], the system named is BXPC-3. As to the kind of experiment: Cytotoxicity against human BXPC-3 cells assessed as reduction in cell viability at 128 uM incubated for 72 hrs by CyQUANT assay relative to control. The data set is classed as functional. A digest of the protocol: as §6
Data set [16] concerns Astrocyte. Put plainly: Cytotoxicity against mouse astrocyte cells assessed as reduction in cell index at 128 uM incubated for 72 hrs by xCELLigence real time cell analyser method relative to control. The data set is classed as toxicity, cell-based. More on the design: scale not given: the % may be the effect or the level left. A digest of the protocol: as §4
In data set [17] the test system is BXPC-3. Put plainly: Cytotoxicity against human BXPC-3 cells assessed as reduction in cell viability at 128 uM incubated for 72 hrs by CyQUANT assay. Type of data set: functional, cell-based. A digest of the protocol: as §6
In data set [18] the test system is BXPC-3. Put plainly: Antiproliferative activity against human BXPC-3 cells assessed as reduction in cell index at 128 uM incubated for 72 hrs by xCELLigence real time cell analyser method. Type of data set: functional, cell-based. Summed up: as §4
Data set [19] deals with BXPC-3. Put plainly: Induction of apoptosis in human BXPC-3 cells assessed as increase in caspase 3/7 activation at 128 uM incubated for 72 hrs by laser scanning imaging analysis. Type of data set: functional, cell-based. Summed up: as §5
Data set [20] has as its system GL261. As to the kind of experiment: Antiproliferative activity against mouse GL261 cells transfected with luciferase gene assessed as reduction in cell index at 128 uM incubated for 72 hrs by xCELLigence real time cell analyser method. The data set is classed as functional, cell-based. A digest of the protocol:
as §4

For data set [21], the system named is GL261. As to the kind of experiment: Induction of apoptosis in mouse GL261 cells transfected with luciferase gene assessed as increase in caspase 3/7 activation at 128 uM incubated for 72 hrs by laser scanning imaging analysis. The data set is classed as functional, cell-based. A digest of the protocol:
as §5

Active and inactive are the calls of the source. The rule behind the calls is not given here.

Consider `CC(C)OC(=O)[C@H](C)N`, for which the result in the data set with GL261 [1], in the data set on GL261 [2], in the data set with BXPC-3 [3], with BXPC-3 [5], in the data set on BXPC-3 [7] and in the data set with GL261 [8] was inactive. For the same compound, the Activity in the data set with Astrocyte [4] was determined as 11%; with Astrocyte [6], 12%.

As to `C[C@H](N)C(=O)OCc1ccccc1`, the result in the data set on GL261 [1], in the data set with GL261 [2], in the data set with BXPC-3 [3], in the data set on BXPC-3 [5], with BXPC-3 [7] and in the data set on GL261 [8] was inactive. Further, the Activity stood at 11% with Astrocyte [4] and 8% in the data set on Astrocyte [6].

For `Oc1cccc2ccccc12` [1-NAPHTHOL], the Activity result in the data set with Astrocyte [9] is “Toxic”; in the data set on GL261 [11], 53%; in the data set on Astrocyte [13] it was 29%; in the data set with BXPC-3 [14], 51%; in the data set on BXPC-3 [15], 53%. Besides, the “fold change (FC)” value worked out at 2 in the data set with GL261 [10] and 2.2 in the data set on BXPC-3 [12].

Consider `Oc1ccc2ccccc2c1` [BETANAPHTHOL], for which the Activity entry with Astrocyte [9] is listed as “Toxic”; in the data set with GL261 [11], 39%; in the data set with Astrocyte [16], 46%; in the data set on Astrocyte [13] it was 29%; in the data set with BXPC-3 [14], 94%; in the data set on BXPC-3 [15], 90%. In addition, the “fold change (FC)” value in the data set on BXPC-3 [12] stood at 8.1.

In the case of `Oc1ccccc1` [PHENOL], the result in the data set with BXPC-3 [17], in the data set with GL261 [11], in the data set with BXPC-3 [18], in the data set with BXPC-3 [19], in the data set on GL261 [20] and with GL261 [21] was inactive. The Activity with Astrocyte [16] was 11%; with Astrocyte [13], 8%.

For the compound `OCc1ccccc1O` [SALICYL ALCOHOL], the result in the data set on BXPC-3 [17], with GL261 [11], in the data set with BXPC-3 [18], in the data set with BXPC-3 [19], in the data set on GL261 [20] and with GL261 [21] was inactive. The values for the Activity with Astrocyte [16] and with Astrocyte [13] were 11% and 22%, respectively.
